Assay results from ChEMBL document CHEMBL3860034, “Development of Potent and Selective S. aureus Sortase A Inhibitors Based on Peptide Macrocycles” (ACS Med Chem Lett, 2016).
*1 amine or outer side, *2 acyl side, *3 side chain or, on linkers, in order; H or OH if unused. Where a SMILES comes first, the peptide text is derived from it. Bridges are numbered along the chain shown (N, C = ends). TBMB = c1c(C[*:1])cc(C[*:3])cc1C[*:2]; mXylylene = c1cc(C[*:1])cc(C[*:2])c1

What follows are compounds tested against T1, Sortase A (Staphylococcus aureus, UniProt Q9S446) (assay: Inhibition of Staphylococcus aureus His6-biotinylated SrtA expressed in Escherichia coli XL1-blue using Dabcyl-LPETG-Edans as substrate assessed as residual activity by fluorescence assay).
T1 sequence (Q9S446 whole entry): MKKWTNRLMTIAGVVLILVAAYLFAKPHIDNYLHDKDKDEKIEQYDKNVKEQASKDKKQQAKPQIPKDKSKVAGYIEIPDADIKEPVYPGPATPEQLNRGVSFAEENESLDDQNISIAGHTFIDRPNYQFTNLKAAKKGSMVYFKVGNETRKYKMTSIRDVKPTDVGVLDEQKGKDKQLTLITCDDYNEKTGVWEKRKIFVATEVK
Summary of the method: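 (His)6-SrtA26−206 from E. coli XL1-blue, purified by Ni affinity and gel filtration. Enzyme at 2.5 μM incubated with varied peptide concentrations (up to 300 μM). Residual activity measured with 20 μM Dabcyl-LPETG-Edans and 200 μM triglycine in 50 mM Tris-Cl pH 7.4, 150 mM NaCl, 5 mM CaCl2, 0.1% BSA, 37 °C. Fluorescence read at ex 350/em 480 nm. Ki from Supporting Information equations; at least three measurements.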
In the case of CC(C)C[C@@H]1NC(=O)[C@H](CCC(N)=O)NC(=O)[C@H](CCCNC(=N)N)NC(=O)[C@@H](NC(=O)[C@H](C)N)CSCc2cc3cc(c2)CSC[C@H](NC(=O)[C@@H]2CCCN2C(=O)[C@@H]2CCCN2C1=O)C(=O)N[C@@H](CO)C(=O)N[C@@H](Cc1ccccc1)C(=O)N[C@@H](CCC(=O)O)C(=O)N[C@H](C(=O)NCC(N)=O)CSC3 (H-ACRQLPPCSFECG-NH2; linker 2-8-12 via TBMB), the Ki is reported as 11.6 µM. In the case of CC[C@H](C)[C@@H]1NC(=O)[C@H](C)NC(=O)[C@@H](NC(=O)[C@H](C)N)CSCc2cc3cc(c2)CSC[C@H](C(=O)NCC(N)=O)NC(=O)[C@H](CCCNC(=N)N)NC(=O)[C@@H]2CCCN2C(=O)[C@H](CCC(N)=O)NC(=O)[C@H](CSC3)NC(=O)[C@@H]2CCCN2C(=O)[C@@H]2CCCN2C(=O)[C@H](CC(C)C)NC1=O, the Ki is reported as 21.5 µM. CC(C)C[C@@H]1NC(=O)[C@H]([C@@H](C)O)NC(=O)[C@@H](NC(=O)[C@H](C)N)CSCc2cc3cc(c2)CSC[C@H](NC(=O)[C@@H]2CCCN2C(=O)[C@@H]2CCCN2C(=O)[C@H](CC(C)C)NC1=O)C(=O)N[C@@H]([C@@H](C)O)C(=O)N1CCC[C@H]1C(=O)N[C@@H](CC(=O)O)C(=O)N[C@@H](CCC(N)=O)C(=O)N[C@H](C(=O)NCC(N)=O)CSC3 (H-ACTLLPPCTPDQCG-NH2; linker 2-8-13 via TBMB) gave a Ki of 32.1 µM. Work on CC[C@H](C)[C@@H]1NC(=O)[C@H](C)NC(=O)[C@@H](NC(=O)[C@H](C)N)CSCc2cc3cc(c2)CSC[C@H](NC(=O)[C@@H]2CCCN2C(=O)[C@@H]2CCCN2C(=O)[C@H](CC(C)C)NC1=O)C(=O)N[C@@H](CCC(N)=O)C(=O)N1CCC[C@H]1C(=O)N[C@@H](CCCNC(=N)N)C(=O)N[C@H](C(=O)NCC(N)=O)CSC3 yielded a Ki of 21.5 µM. Compound CC(C)C[C@@H]1NC(=O)[C@H](CCC(N)=O)NC(=O)[C@@H]2CCCN2C(=O)[C@@H](NC(=O)[C@H](C)N)CSCc2cc3cc(c2)CSC[C@H](NC(=O)[C@@H]2CCCN2C(=O)[C@@H]2CCCN2C1=O)C(=O)N[C@@H](CCCNC(=N)N)C(=O)N[C@@H](C(C)C)C(=O)N[C@@H](CO)C(=O)N[C@H](C(=O)NCC(N)=O)CSC3 (H-ACPQLPPCRVSCG-NH2; linker 2-8-12 via TBMB) has a Ki of 4.3 µM. CC(C)C[C@@H]1NC(=O)[C@H](CCC(N)=O)NC(=O)[C@@H]2CCCN2C(=O)[C@@H](NC(=O)[C@H](C)N)CSCc2cccc(c2)CSC[C@@H](C(=O)NCC(N)=O)NC(=O)[C@@H]2CCCN2C(=O)[C@@H]2CCCN2C1=O (H-ACPQLPPCG-NH2; linker 2-8 via mXylylene) gave a Ki of 4.9 µM. CC(C)C[C@@H]1NC(=O)[C@@H]2CCCN2C(=O)[C@@H](NC(=O)[C@H](C)N)CSCc2cc3cc(c2)CSC[C@H](NC(=O)[C@@H]2CCCN2C(=O)[C@@H]2CCCN2C(=O)[C@H](CC(C)C)NC1=O)C(=O)N[C@@H](C)C(=O)N[C@@H](CC(=O)O)C(=O)N[C@@H](CC(=O)O)C(=O)N[C@H](C(=O)NCC(N)=O)CSC3 (H-ACPLLPPCADDCG-NH2; linker 2-8-12 via TBMB) gave a Ki of 3 µM. Work on CC(C)C[C@@H]1NC(=O)[C@@H](NC(=O)[C@H](C)N)CSCc2cc3cc(c2)CSC[C@H](NC(=O)[C@@H]2CCCN2C(=O)[C@@H]2CCCN2C(=O)[C@H](CC(C)C)NC(=O)[C@H](CCC(N)=O)NC1=O)C(=O)N[C@@H](CO)C(=O)N[C@@H](CO)C(=O)N1CCC[C@H]1C(=O)N[C@H](C(=O)NCC(N)=O)CSC3 (H-ACLQLPPCSSPCG-NH2; linker 2-8-12 via TBMB) yielded a Ki of 11.6 µM. For CC[C@H](C)[C@@H]1NC(=O)CNC(=O)[C@H](CCC(N)=O)NC(=O)[C@@H](NC(=O)[C@H](C)N)CSCc2cc3cc(c2)CSC[C@H](NC(=O)[C@@H]2CCCN2C(=O)[C@@H]2CCCN2C(=O)[C@H](CC(C)C)NC1=O)C(=O)NCC(=O)N[C@@H](CCCNC(=N)N)C(=O)NCC(=O)NCC(=O)NCC(=O)NCC(=O)N[C@H](C(=O)NCC(N)=O)CSC3 (H-ACQGILPPCGRGGGGCG-NH2; linker 2-9-16 via TBMB), the Ki was 42 µM. In the case of CC(C)C[C@@H]1NC(=O)[C@H](CCC(N)=O)NC(=O)[C@H](CCCNC(=N)N)NC(=O)[C@@H](NC(=O)[C@H](C)N)CSCc2cc3cc(c2)CSC[C@H](NC(=O)[C@@H]2CCCN2C(=O)[C@@H]2CCCN2C1=O)C(=O)N[C@@H](C)C(=O)N[C@@H](CCC(=O)O)C(=O)N[C@@H](Cc1ccc(O)cc1)C(=O)N[C@@H](C(C)C)C(=O)N[C@H](C(=O)NCC(N)=O)CSC3, the Ki is reported as 45.5 µM. Work on CC[C@H](C)[C@@H]1NC(=O)CNC(=O)[C@H](CCC(N)=O)NC(=O)[C@@H](NC(=O)[C@H](C)N)CSCc2cc3cc(c2)CSC[C@H](NC(=O)[C@@H]2CCCN2C(=O)[C@@H]2CCCN2C(=O)[C@H](CC(C)C)NC1=O)C(=O)NCC(=O)N[C@@H](CCCNC(=N)N)C(=O)NCC(=O)NCC(=O)NCC(=O)N[C@H](C(=O)NCC(N)=O)CSC3 (H-ACQGILPPCGRGGGCG-NH2; linker 2-9-15 via TBMB) yielded a Ki of 42 µM. For CC(C)C[C@@H]1NC(=O)[C@H](CCC(N)=O)NC(=O)[C@H](CCCNC(=N)N)NC(=O)[C@H](NC(=O)[C@H](C)N)CSCc2cc3cc(c2)CSC[C@H](C(=O)NCC(N)=O)NC(=O)[C@H](C(C)C)NC(=O)[C@H](Cc2ccc(O)cc2)NC(=O)[C@H](CCC(=O)O)NC(=O)[C@H](C)NC(=O)[C@H](CSC3)NC(=O)[C@@H]2CCCN2C(=O)[C@@H]2CCCN2C1=O, the Ki was 45.5 µM. Compound CC[C@H](C)[C@@H]1NC(=O)[C@H](CO)NC(=O)[C@H](CO)NC(=O)[C@@H]2CSCc3cc(cc(c3)CSC[C@@H](C(=O)NCC(N)=O)NC(=O)[C@@H]3CCCN3C(=O)[C@@H]3CCCN3C(=O)[C@H](CC(C)C)NC1=O)CSC[C@H](NC(=O)[C@H](C)N)C(=O)N[C@@H](CCSC)C(=O)N[C@@H](Cc1ccc(O)cc1)C(=O)N[C@@H](CCC(N)=O)C(=O)N[C@@H](C)C(=O)N[C@@H](C)C(=O)N[C@@H](CC(C)C)C(=O)N2 (H-ACMYQAALCSSILPPCG-NH2; linker 2-9-16 via TBMB) has a Ki of 9.4 µM. Work on CC[C@H](C)[C@@H]1NC(=O)[C@H](CO)NC(=O)[C@@H](NC(=O)[C@H](C)N)CSCc2cc3cc(c2)CSC[C@H](NC(=O)[C@@H]2CCCN2C(=O)[C@@H]2CCCN2C(=O)[C@H](CC(C)C)NC1=O)C(=O)N[C@H](CC(N)=O)C(=O)N1CCC[C@H]1C(=O)N1CCC[C@H]1C(=O)N[C@@H](CCC(N)=O)C(=O)N[C@H](C(=O)NCC(N)=O)CSC3 yielded a Ki of 11.1 µM. Work on CC[C@H](C)[C@@H]1NC(=O)[C@H](CO)NC(=O)[C@@H](NC(=O)[C@H](C)N)CSCc2cc3cc(c2)CSC[C@H](NC(=O)[C@@H]2CCCN2C(=O)[C@@H]2CCCN2C(=O)[C@H](CC(C)C)NC1=O)C(=O)N[C@@H](CC(N)=O)C(=O)N1CCC[C@H]1C(=O)N1CCC[C@H]1C(=O)N[C@@H](CCC(N)=O)C(=O)N[C@H](C(=O)NCC(N)=O)CSC3 yielded a Ki of 11.1 µM. CC(C)C[C@@H]1NC(=O)[C@@H]2CCCN2C(=O)[C@@H](NC(=O)[C@H](C)N)CSCc2cc3cc(c2)CSC[C@H](NC(=O)[C@@H]2CCCN2C(=O)[C@@H]2CCCN2C(=O)[C@H](CC(C)C)NC1=O)C(=O)N[C@@H](Cc1cnc[nH]1)C(=O)N[C@@H](CC(C)C)C(=O)N1CCC[C@H]1C(=O)N[C@@H](CCC(N)=O)C(=O)N[C@H](C(=O)NCC(N)=O)CSC3 (H-ACPLLPPCHLPQCG-NH2; linker 2-8-13 via TBMB) was tested, and the Ki was 9.3 to 13.3 µM. CC(C)C[C@@H]1NC(=O)[C@H](CCC(N)=O)NC(=O)[C@@H](NC(=O)[C@H](C)N)CSCc2cc3cc(c2)CSC[C@H](NC(=O)[C@@H]2CCCN2C(=O)[C@@H]2CCCN2C(=O)[C@H](CC(C)C)NC1=O)C(=O)N1CCC[C@H]1C(=O)N[C@@H](Cc1ccccc1)C(=O)N[C@@H](CC(N)=O)C(=O)N[C@H](C(=O)NCC(N)=O)CSC3 (H-ACQLLPPCPFNCG-NH2; linker 2-8-12 via TBMB) showed a Ki of 19.3 µM. With CC(C)C[C@@H]1NC(=O)[C@H](CCC(N)=O)NC(=O)[C@@H]2CCCN2C(=O)[C@@H]2CSCc3cc(cc(c3)CSC[C@@H](C(=O)NCC(=O)O)NC(=O)[C@@H]3CCCN3C(=O)[C@@H]3CCCN3C1=O)CSC[C@H](NC(=O)[C@H](C)N)C(=O)N[C@@H]([C@@H](C)O)C(=O)N[C@@H](CO)C(=O)N[C@@H](CCCNC(=N)N)C(=O)N2 (H-ACTSRCPQLPPCG-OH; linker 2-6-12 via TBMB) the Ki was 1.8 µM. With CC(C)C[C@@H]1NC(=O)[C@@H]2CSCc3cc(cc(c3)CSC[C@H](NC(=O)[C@H](C)N)C(=O)N3CCC[C@H]3C(=O)N[C@@H](CCC(N)=O)C(=O)N[C@@H](CC(C)C)C(=O)N3CCC[C@H]3C(=O)N3CCC[C@H]3C(=O)N2)CSC[C@@H](C(=O)NCC(N)=O)NC(=O)[C@@H]2CCCN2C(=O)[C@H](Cc2ccc(O)cc2)NC1=O (H-ACPQLPPCLYPCG-NH2; linker 2-8-12 via TBMB) the Ki was 7.4 µM. CC(C)C[C@@H]1NC(=O)[C@H](CO)NC(=O)[C@@H]2CSCc3cc(cc(c3)CSC[C@H](NC(=O)[C@H](C)N)C(=O)N3CCC[C@H]3C(=O)N[C@@H](CC(C)C)C(=O)N[C@@H](CC(C)C)C(=O)N3CCC[C@H]3C(=O)N3CCC[C@H]3C(=O)N2)CSC[C@@H](C(=O)NCC(=O)O)NC(=O)[C@H](CC(=O)O)NC1=O (H-ACPLLPPCSLDCG-OH; linker 2-8-12 via TBMB) showed a Ki of 1.5 µM.
